Results published in BindingDB's records for PubMed 19295546 (Mayo Clinic).

What was measured:
[1] = target: T1, Signal transducer and activator of transcription 5A (Homo sapiens, UniProt P42229); experiment: Inhibition of STAT5 phosphorylation in human HEL cells by Western blot analysis
T1 sequence (P42229 whole entry): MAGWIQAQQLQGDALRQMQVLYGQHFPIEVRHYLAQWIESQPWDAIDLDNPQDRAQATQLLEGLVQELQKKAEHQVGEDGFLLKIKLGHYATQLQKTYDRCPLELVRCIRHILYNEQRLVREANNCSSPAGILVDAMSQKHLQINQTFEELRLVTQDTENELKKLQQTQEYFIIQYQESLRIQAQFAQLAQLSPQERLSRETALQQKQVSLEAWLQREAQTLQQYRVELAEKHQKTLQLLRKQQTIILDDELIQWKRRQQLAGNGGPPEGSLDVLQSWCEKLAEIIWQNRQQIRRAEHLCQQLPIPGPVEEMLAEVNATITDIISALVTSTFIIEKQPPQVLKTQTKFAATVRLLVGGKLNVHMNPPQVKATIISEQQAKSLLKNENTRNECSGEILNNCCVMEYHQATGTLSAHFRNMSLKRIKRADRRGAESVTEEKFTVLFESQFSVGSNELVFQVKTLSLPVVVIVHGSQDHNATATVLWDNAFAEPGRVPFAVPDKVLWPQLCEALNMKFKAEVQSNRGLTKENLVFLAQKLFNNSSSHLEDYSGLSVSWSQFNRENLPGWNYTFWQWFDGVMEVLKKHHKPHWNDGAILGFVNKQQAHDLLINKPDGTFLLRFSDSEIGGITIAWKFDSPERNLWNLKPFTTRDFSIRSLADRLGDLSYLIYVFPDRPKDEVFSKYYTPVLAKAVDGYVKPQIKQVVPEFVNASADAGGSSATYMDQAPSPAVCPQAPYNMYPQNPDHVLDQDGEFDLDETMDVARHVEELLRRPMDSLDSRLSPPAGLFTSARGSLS
Method in brief: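 HEL cells were starved overnight in RPMI with 1% FCS, then exposed to compound for 2 h at 37 °C. Cells were lysed in RIPA buffer (50 mM HEPES pH 7.4, 150 mM NaCl, 1% Triton X-100, deoxycholate, 0.1% SDS) with protease and phosphatase inhibitors. Protein was quantified by Bradford assay and blots were developed by chemiluminescence. Membranes were stripped and reprobed for total STAT5.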

[2] = target: Signal transducer and activator of transcription 3 (Homo sapiens, UniProt P40763); experiment: Inhibition of STAT3 phosphorylation in human HEL cells by Western blot analysis
Chain of Signal transducer and activator of transcription 3 (P40763 whole entry): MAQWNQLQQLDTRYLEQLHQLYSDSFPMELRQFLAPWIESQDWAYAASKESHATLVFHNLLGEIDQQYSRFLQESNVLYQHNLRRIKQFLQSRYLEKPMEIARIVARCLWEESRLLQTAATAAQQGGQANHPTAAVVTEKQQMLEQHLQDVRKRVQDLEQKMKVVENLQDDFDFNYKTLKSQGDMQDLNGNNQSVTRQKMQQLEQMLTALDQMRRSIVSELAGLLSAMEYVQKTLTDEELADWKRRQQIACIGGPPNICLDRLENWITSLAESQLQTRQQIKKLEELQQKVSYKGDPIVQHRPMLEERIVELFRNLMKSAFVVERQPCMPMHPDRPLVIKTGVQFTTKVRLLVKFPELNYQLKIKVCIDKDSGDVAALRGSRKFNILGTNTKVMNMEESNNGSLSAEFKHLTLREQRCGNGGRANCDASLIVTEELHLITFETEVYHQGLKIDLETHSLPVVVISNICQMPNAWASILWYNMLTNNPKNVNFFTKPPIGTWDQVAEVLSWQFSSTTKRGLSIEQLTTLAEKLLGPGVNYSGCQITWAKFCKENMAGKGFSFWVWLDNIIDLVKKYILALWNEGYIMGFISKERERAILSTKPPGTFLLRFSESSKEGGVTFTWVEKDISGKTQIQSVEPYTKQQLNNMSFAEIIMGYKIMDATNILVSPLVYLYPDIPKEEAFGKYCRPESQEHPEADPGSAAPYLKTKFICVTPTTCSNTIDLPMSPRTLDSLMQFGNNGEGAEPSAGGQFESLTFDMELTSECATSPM

[3] = target: 3-phosphoinositide-dependent protein kinase 1 (PDPK1) (Homo sapiens) (UniProt O15530); experiment: Inhibition of PDK1 (unknown origin)

IC50 [1]: 400 nM
IC50 [2]: 2500 nM
IC50 [3]: > 1000 nM
Structure (SMILES): N#CCNC(=O)c1ccc(-c2ccnc(Nc3ccc(N4CCOCC4)cc3)n2)cc1 [N-(cyanomethyl)-4-(2-(4-morpholinophenylamino)pyrimidin-4-yl)benzamide]
